Compound activity deposited in PubChem by several laboratories.
NadD block = blocks S. aureus nicotinate mononucleotide adenylyltransferase. AID 602399. inhibition, % at 20 µM. actives 0.78% (n = 360,000). purified NadD enzyme, colorimetric absorbance read-out; in the data active means inhibition above about 26%
XiGFP reactiv = X-chromosome reactivation activator. XiGFP mouse fibroblasts, % GFP-positive cells imaging, 3 d; cells co-treated with 5-aza-dC sensitizer; scaled so ellipticine positive control = 100%. activation, % at 7.58 µM. actives 0.055% (n = 360,000). AID 743238;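 active means mean normalized replicate activation at least 10% and every replicate at or above 10%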
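System: 68-5-11 XiGFP fibroblast line; Timing: 3 days compound exposure; Compound dosing: one concentration, pinned; Benchmarks: positive control ellipticine, 6 µM final; Buffer or medium: DMEM containing 5-aza-dC.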
ABHD5-PLIN5 inh = blocks binding of human ABHD5 to perilipin-5; actives 0.78% (n = 360,000); Q00G26+Q8WTS1; Split G. princeps luciferase complementation, luminescence, 4 h; inhibition, % at 4 µM;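 active means inhibition above the mean inhibition across every tested compound plus 3 SD, cut at about 22% in these data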
Rpn11 block = inhibitors of human proteasome Rpn11; O00487; human 26S proteasome, Ub4-pepOG fluorescence polarization; 20S core pre-blocked with epoxomicin; inhibition, % at 20 µM; actives 0.59% (n = 360,000);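 active means inhibition at 20 µM, scaled to each plate's controls, above about 33%, limit read from the data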
Rin1 Abl inh = inhibitors of human Rin1-Abl protein interaction | AID 588664 | TR-FRET Rin1/Abl binding, biochemical | inhibition, % at 7.35 µM | actives 0.4% (n = 360,000) | P00519+Q13671; in the data active means inhibition above about 5%, passing the limit was not always enough
ABHD5 PLIN5 conf = ABHD5-PLIN5 interaction inhibition, confirmed | shares compounds with ABHD5-PLIN5 inh | biochemical ABHD5-PLIN5 interaction, luminescence | inhibition, % at 4 µM | actives 67% (n = 2,200) | AID 651612; in the data active means inhibition above about 23%
HNF4 counter = active in HNF4 split-luciferase counter-screen for ABHD5-PLIN5 inhibitors. shares compounds with ABHD5-PLIN5 inh. AID 651674. inhibition, % at 4 µM. HNF4 dimerization, luminescence, biochemical. actives 77% (n = 2,200);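 active means mean inhibition across replicate wells exceeding the computed hit threshold, cut at about 13% in these data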;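 further: light from luciferase halves that rejoin when HNF4 fusion proteins dimerize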
A number is an active result; – = inactive; · = not tested or not shown. An excerpt weighted towards active compounds, which were near 1.9% of everything screened.

SMILES	NadD block	XiGFP reactiv	ABHD5-PLIN5 inh	Rpn11 block	Rin1 Abl inh	ABHD5 PLIN5 conf	HNF4 counter
CCCN(C)C[C@H]1Oc2cc(C3=CCCC3)ccc2S(=O)(=O)N([C@@H](C)CO)C[C@@H]1C	·	–	·	·	·	·	·
Cc1nnc(Sc2cc(NCCO)c([N+](=O)[O-])c3nonc23)s1	–	–	50	–	–	52	114
O=[N+]([O-])c1c(NCCO)cc(N2CCCCCC2)c2nonc12	–	–	–	–	–	·	·
COc1ccc(C=CC(=O)C=CC=Cc2ccccc2)cc1	–	–	–	–	–	·	·
O=C1C(=C(I)I)c2ccccc2-c2ccccc21	–	–	43.3	–	–	101.2	101.8
CCOC(=O)C1=CC[C@@H](c2ccccc2)N(S(=O)(=O)c2ccc(C)cc2)[C@H]1C#N	–	–	57.7	–	–	29.7	65.0
CCSc1nc2ccccc2n1C(=O)/C=C\c1ccc(OC)c(OC)c1	–	·	40	–	–	77	60
COCC(=O)N1CC2(C1)[C@@H](c1ccccc1)[C@@H](CO)N2C(=O)c1ccccc1	·	–	·	·	·	·	·
O=C(/C=C/c1ccccc1F)c1cccc([N+](=O)[O-])c1	–	–	70.1	–	–	100.2	98.5
O=C(Nc1ccc(F)cc1)c1nc(S(=O)(=O)Cc2ccccc2)ncc1Cl	–	–	60	–	–	90	97
Fc1cccc(Cc2c(-c3ccccc3)nc3ccc(Cl)cn23)c1	–	–	–	–	–	·	·
Cc1ccc(SC(CC(=O)c2ccc(C)cc2)C(=O)O)cc1 (stereo unspecified)	–	·	69	–	–	29	73
CCCCN1CC(O)=C(c2nc3ccccc3s2)C1=N	–	·	–	–	–	·	·
C[N+](C)(C)CCN(Cc1ccc(Cl)cc1)c1ccccn1	–	·	–	–	–	·	·
CCOC(=O)c1csc(NC(=O)c2cc3ccccc3o2)n1	–	–	–	–	–	·	·
COc1ccc(S(=O)(=O)N[C@H]2CC[C@H](CC(=O)N3CCc4ccccc4C3)O[C@@H]2CO)cc1	·	–	·	·	·	·	·
Cn1c2ccccc2c(=O)c2c(=O)n(Cc3ccco3)c(-c3ccc(F)cc3)nc21	–	–	–	–	–	·	·
CCC(=O)Nc1cccc(C(=O)/C=C/c2cccs2)c1	–	–	33	–	–	49	37
COC(=O)N1CCc2c(sc(NC(=O)C3COc4ccccc4O3)c2C(N)=O)C1 (stereo unspecified)	–	–	40	–	–	–	–
CN(C)CCCN(C(=O)c1ccc2c(c1)OCCO2)c1nc2ccc(Cl)cc2s1	–	–	–	–	–	·	·
CC(=O)Oc1ccc(C23c4ccccc4C2(OC(C)=O)c2cc(OC(C)=O)ccc23)cc1 (stereo unspecified)	–	–	99	–	–	102	53
Cc1cccc(C=CC(=O)c2ccccc2)c1	–	–	26.7	–	–	56.6	44.0
O=C(/C=C/c1ccccc1[N+](=O)[O-])c1ccccc1Br	–	–	82	–	–	98	98
COc1cc(NC(=O)C/C(C)=N/NC(=O)c2cccs2)c(OC)cc1Cl	–	–	35.6	–	–	–	15.7
COc1ccc(S(=O)(=O)N(C(=O)c2ccco2)c2cc3sc(=O)oc3c3ccccc23)cc1	–	–	96.6	–	–	–	109.8
CN(C)Cc1c(O)ccc2c1O/C(=C\C=C\c1ccccc1)C2=O	–	–	29.1	–	–	–	24.2
Cc1ccc(C(=O)Nc2nc(-c3ccco3)c(-c3ccco3)s2)o1	30.6	–	27.9	–	–	–	16.9
O=c1[nH][nH]c2c1[C@H](c1ccccc1)O[C@H](C1CCCCC1)C2	–	–	31	·	·	34	44
C[C@H](CO)N1C[C@H](C)[C@@H](CN(C)C(=O)c2ccc3c(c2)OCO3)Oc2cc(-c3cncnc3)ccc2S1(=O)=O	·	–	·	·	·	·	·
COc1ccc(S(=O)(=O)Nc2ccc3c(c2)C(=O)N([C@H](C)CO)C[C@H](C)[C@@H](CN(C)C(=O)CCC(F)(F)F)OCCCC[C@H](C)O3)cc1	·	–	·	·	·	·	·
